# Molecular target: T1, Falcipain 2 (Plasmodium falciparum, UniProt Q9N6S8)
# T1 sequence (Q9N6S8 whole entry): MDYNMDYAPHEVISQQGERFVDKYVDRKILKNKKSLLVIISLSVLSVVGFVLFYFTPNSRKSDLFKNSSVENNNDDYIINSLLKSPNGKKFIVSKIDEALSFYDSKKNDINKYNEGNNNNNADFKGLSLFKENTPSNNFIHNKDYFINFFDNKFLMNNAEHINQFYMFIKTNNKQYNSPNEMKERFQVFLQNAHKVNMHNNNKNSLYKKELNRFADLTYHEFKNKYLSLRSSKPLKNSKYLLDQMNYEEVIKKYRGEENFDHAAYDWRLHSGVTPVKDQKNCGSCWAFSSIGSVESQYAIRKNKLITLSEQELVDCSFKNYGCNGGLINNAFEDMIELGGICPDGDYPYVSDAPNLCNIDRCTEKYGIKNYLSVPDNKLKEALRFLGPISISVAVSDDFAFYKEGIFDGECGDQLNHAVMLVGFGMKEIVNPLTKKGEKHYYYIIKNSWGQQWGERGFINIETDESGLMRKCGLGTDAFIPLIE
# Test: Inhibition of Plasmodium falciparum falcipain 2 incubated with compound for 10 mins before addition of 25 uM Z-Leu-Arg-AMC substrate by fluorescence spectrophotometry
# Method in brief: (§1)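 Run at 25 °C in 100 mM sodium acetate pH 6.0 with 5 mM DTT and 0.75% DMSO. Enzyme was preincubated 10 min with compound diluted from DMSO, then Z-Leu-Arg-AMC was added and fluorescence was read immediately. Eight inhibitor concentrations were made by fivefold serial dilution. IC50 was fitted to percent inhibition versus a no-inhibitor control against log concentration.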
row,SMILES,IC50 [µM]
1,O=C1Nc2c(Cl)cccc2C1C=NCCCNc1ccnc2cc(Cl)ccc12 (stereo not drawn) [(Z/E)-7-chloro-3-((3-(7-chloroquinolin-4-ylamino)propylamino)methylene)indolin-2-one],> 50
2,O=C1Nc2cc(Cl)ccc2C1C=NCCCNc1ccnc2cc(Cl)ccc12 (stereo not drawn) [(Z/E)-6-chloro-3-((3-(7-chloroquinolin-4-ylamino)propylamino)methylene)indolin-2-one],> 50
3,O=C1Nc2ccccc2C1C=Nc1ccccc1 (stereo not drawn) [3-((phenylamino)methylene)indolin-2-one],> 50
4,O=C1Nc2ccccc2C1C=NCCCNc1ccnc2cc(Cl)ccc12 (stereo not drawn) [(Z/E)-3-((3-(7-chloroquinolin-4-ylamino)propylamino)methylene)indolin-2-one],> 50
5,CCOC(=O)CN=CC1C(=O)Nc2ccccc21 (stereo not drawn) [(Z/E)-ethyl 2-((2-oxoindolin-3-ylidene)methylamino)acetate],> 50
6,CC(C)CCNC(=O)CN=CC1C(=O)Nc2ccccc21 (stereo not drawn) [(Z/E)-N-isopentyl-2-((2-oxoindolin-3-ylidene)methylamino)acetamide],> 50
7,CC(C)CCNC(=O)[C@H](CC(C)C)N=CC1C(=O)Nc2ccccc21 (stereo partly drawn) [(Z/E)-(S)-N-isopentyl-4-methyl-2-((2-oxoindolin-3-ylidene)methylamino)pentanamide],> 50
8,CN1C(=O)C(C=NCCCNc2ccnc3cc(Cl)ccc23)c2ccccc21 (stereo not drawn) [(Z/E)-3-((3-(7-chloroquinolin-4-ylamino)propylamino)methylene)-1-methylindolin-2-one],> 50
9,CCOC(=O)[C@H](Cc1ccccc1)N=CC1C(=O)Nc2ccccc21 (stereo partly drawn) [(Z/E)-(S)-ethyl 2-((2-oxoindolin-3-ylidene)methylamino)-3-phenylpropanoate],> 50
10,O=C1Nc2ccc(Cl)cc2C1C=NCCCNc1ccnc2cc(Cl)ccc12 (stereo not drawn) [(Z/E)-5-chloro-3-((3-(7-chloroquinolin-4-ylamino)propylamino)methylene)indolin-2-one],> 50
11,CC(C)CCNC(=O)[C@H](CC(C)C)N=CC1C(=O)N(C)c2ccccc21 (stereo partly drawn) [(Z/E)-(S)-N-isopentyl-4-methyl-2-((1-methyl-2-oxoindolin-3-ylidene)methylamino)pentanamide],> 50

# Molecular target: Cysteine protease falcipain-3 (Plasmodium falciparum, UniProt Q9NAW4)
# Sequence (Q9NAW4 1-492): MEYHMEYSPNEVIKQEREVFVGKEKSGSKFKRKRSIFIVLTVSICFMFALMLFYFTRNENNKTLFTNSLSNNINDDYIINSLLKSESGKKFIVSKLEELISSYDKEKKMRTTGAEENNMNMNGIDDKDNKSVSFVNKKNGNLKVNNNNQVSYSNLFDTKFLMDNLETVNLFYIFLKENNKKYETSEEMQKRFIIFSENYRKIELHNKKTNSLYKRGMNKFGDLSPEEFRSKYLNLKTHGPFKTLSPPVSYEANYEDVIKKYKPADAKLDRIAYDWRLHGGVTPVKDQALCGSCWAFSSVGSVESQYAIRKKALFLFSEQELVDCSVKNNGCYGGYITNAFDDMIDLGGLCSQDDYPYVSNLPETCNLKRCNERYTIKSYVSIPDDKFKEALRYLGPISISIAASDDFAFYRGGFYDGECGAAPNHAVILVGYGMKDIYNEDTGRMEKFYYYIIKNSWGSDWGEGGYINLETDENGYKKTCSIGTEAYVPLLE
# Test: Inhibition of Plasmodium falciparum falcipain 3 incubated with compound for 10 mins before addition of 25 uM Z-Leu-Arg-AMC substrate by fluorescence spectrophotometry
# Method in brief: as §1
row,SMILES,IC50 [µM]
1,CC(C)CCNC(=O)[C@H](CCc1ccccc1)N=CC1C(=O)Nc2c(Cl)cccc21 (stereo partly drawn) [(Z/E)-(S)-2-((7-chloro-2-oxoindolin-3-ylidene)methylamino)-N-isopentyl-4-phenylbutanamide],> 50
2,CC(C)CCNC(=O)CN=CC1C(=O)Nc2ccccc21 (stereo not drawn) [(Z/E)-N-isopentyl-2-((2-oxoindolin-3-ylidene)methylamino)acetamide],> 50
3,CC(C)CCNC(=O)[C@H](CC(C)C)N=CC1C(=O)Nc2ccccc21 (stereo partly drawn) [(Z/E)-(S)-N-isopentyl-4-methyl-2-((2-oxoindolin-3-ylidene)methylamino)pentanamide],> 50
4,CC(C)CCNC(=O)[C@H](CCc1ccccc1)N=CC1C(=O)Nc2ccccc21 (stereo partly drawn) [(Z/E)-(S)-N-isopentyl-2-((2-oxoindolin-3-ylidene)methylamino)-4-phenylbutanamide],> 50
5,CC(C)CCNC(=O)[C@H](Cc1ccccc1)N=CC1C(=O)Nc2ccc(Cl)cc21 (stereo partly drawn) [(Z/E)-(S)-2-((5-chloro-2-oxoindolin-3-ylidene)methylamino)-N-isopentyl-3-phenylpropanamide],> 50
6,CC(C)CCNC(=O)[C@H](CC(C)C)N=CC1C(=O)Nc2ccc(Cl)cc21 (stereo partly drawn) [(Z/E)-(S)-2-((5-chloro-2-oxoindolin-3-ylidene)methylamino)-N-isopentyl-4-methylpentanamide],> 50
7,CC(C)CCNC(=O)[C@H](CC(C)C)N=CC1C(=O)N(C)c2ccccc21 (stereo partly drawn) [(Z/E)-(S)-N-isopentyl-4-methyl-2-((1-methyl-2-oxoindolin-3-ylidene)methylamino)pentanamide],> 50

# Reference: BindingDB's records for doi:10.1016/j.ejmech.2011.01.008 (University of Lisbon, 2011)
